Measured values as given in ChEMBL document CHEMBL1131590, “Muscarinic agonists with antipsychotic-like activity: structure-activity relationships of 1,2,5-thiadiazole analogues with functional dopamine antagonist activity” (J Med Chem, 1998).
Activity calls are given as the source filed them. The rule behind the calls is not given here.

Key:
[1] = In vitro inhibition of [3H]Oxo-Mas binding to M2 and M4 receptors in rat brain homogenate.
Rattus norvegicus [2] = assay: Conditioned avoidance responding in rat after subcutaneous administration (1 mg/kg); expressed as avoidance response/response failure; type: functional
Summary of the method: (§1)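 Single-dose screen in rats, given sc at the dose listed in each line. Each session typically ran 50 trials. Percent avoidance responses and percent response failures were recorded.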

Mus musculus [3] = assay: Inhibition of apomorphine-induced climbing following s.c. administration in mice.; type: functional; settings: sc
Summary of the method: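 Male Bom:NMRI mice, n=10 per group, received saline or drug sc 50 min before the trial and apomorphine 2 mg/kg sc 20 min before it. Each mouse was placed alone in a cylindrical wire cage, and climbing time over a 60-s trial was recorded automatically. ED50 and 95% confidence limits came from logistic nonlinear regression over 3-4 doses.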

Rattus norvegicus [4] = assay: Inhibition of conditioned avoidance response in rat following s.c. administration.; type: functional; settings: sc
Summary of the method: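 Rats were tested sc over a full dose range in the conditioned avoidance model, six rats per point, up to 50 trials per session. ED50 is the dose giving 50% of the drug's maximal effect on avoidance responding.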

Mus musculus [5] = assay: Salivation after subcutaneous administration in mice; type: functional; settings: sc
Summary of the method: (§2)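 Mice received saline or drug sc. Side effects were scored 30 min after injection on a three-grade scale and expressed as percent of the maximum possible score. ED50 was obtained by graphic interpolation of the dose-response curve.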

Mus musculus [6] = assay: Tremor after subcutaneous administration in mice was determined; type: functional; settings: sc
Summary of the method: as §2

Rattus norvegicus [7] = assay: Conditioned avoidance responding in rat after subcutaneous administration (3 mg/kg); expressed as avoidance response/response failure; type: functional
Summary of the method: as §1

[8] = In vitro inhibition of [3H]Oxo-Mas binding to M2 and M4 receptors in rat brain homogenate.; remark: listed apart in the source
Rattus norvegicus [9] = assay: Conditioned avoidance responding in rat after subcutaneous administration (0.3 mg/kg); expressed as avoidance response/response failure; 16/1; type: functional, organism-based
Summary of the method: as §1

Rattus norvegicus [10] = assay: Conditioned avoidance responding in rat after subcutaneous administration (0.3 mg/kg); expressed as avoidance response/response failure; 9/55; type: functional, organism-based
Rattus norvegicus [11] = assay: Conditioned avoidance responding in rat after subcutaneous administration (3 mg/kg); expressed as avoidance response/response failure; 48/20; type: functional, organism-based
Summary of the method: as §1

Rattus norvegicus [12] = assay: Conditioned avoidance responding in rat after subcutaneous administration (0.3 mg/kg); expressed as avoidance response/response failure; 24/63; type: functional, organism-based
Summary of the method: as §1

Rattus norvegicus [13] = assay: Conditioned avoidance responding in rat after subcutaneous administration (0.3 mg/kg); expressed as avoidance response/response failure; 29/19; type: functional, organism-based
Rattus norvegicus [14] = assay: Conditioned avoidance responding in rat after subcutaneous administration (1 mg/kg); expressed as avoidance response/response failure; 18/21; type: functional, organism-based
Rattus norvegicus [15] = assay: Conditioned avoidance responding in rat after subcutaneous administration (0.3 mg/kg); expressed as avoidance response/response failure; 3/41; type: functional, organism-based

Structure (SMILES)	IC50 [1] [nM]	ED50 (Mus musculus [3]) [mg/kg]	ED50 (Rattus norvegicus [4]) [mg/kg]	ED50 (Mus musculus [5]) [mg/kg]	ED50 (Mus musculus [6]) [mg/kg]	Activity (Rattus norvegicus [7]) [%]	further results
CCCCSc1nsnc1[C@@H]1CN2CCC[C@H]1C2	0.53	0.026	0.018	> 3	> 3	–	Activity (Rattus norvegicus [2]): 8%
CCCCSc1nsnc1C1=CCCN(C)C1	–	–	2.8	–	–	57	IC50 [8]: 1.3 nM
CCCCSc1nsnc1[C@H]1CN2CCC[C@@H]1C2	0.5	0.012	0.017	> 0.3	> 0.3	–	Activity (Rattus norvegicus [9]): Active
CCCCSc1nsnc1[C@@H]1CN2CCC[C@@H]1C2	9.9	–	> 3	–	–	86	–
O=C(CCCN1CCC(O)(c2ccc(Cl)cc2)CC1)c1ccc(F)cc1 [HALOPERIDOL]	–	0.08	0.11	–	–	–	Activity (Rattus norvegicus [10]): inactive
CSc1nsnc1C1CN2CCC[C@H]1C2 (some centres not stated)	2.9	0.2	0.14	–	–	–	–
CCCCSc1nsnc1[C@H]1CN2CCC[C@H]1C2	2.3	> 1	> 3	> 1	> 1	–	Activity (Rattus norvegicus [11]): Weak activity
CCCSc1nsnc1C1CN2CCC[C@H]1C2 (some centres not stated)	1.4	0.056	0.056	–	–	–	Activity (Rattus norvegicus [2]): 41%
O=C1CCCN1CC#CCN1CCCC1 [OXOTREMORINE]	5	0.09	0.3	0.2	0.24	–	Activity (Rattus norvegicus [12]): inactive
CCCSc1nsnc1[C@H]1CN2CCC[C@@H]1C2	0.64	0.021	0.013	> 3	2.2	31	–
CCCCSc1nsnc1C1CN2CCC[C@@H]1C2 (some centres not stated)	6.1	–	> 3	–	–	97	–
CCCCSc1nsnc1C1CN2CCC1CC2 (configuration not stated) [VEDACLIDINE]	2.2	–	0.1	–	–	18	–
CCCCCCSc1nsnc1C1CN2CCC[C@H]1C2 (some centres not stated)	3.3	0.06	0.1	–	–	–	Activity (Rattus norvegicus [13]): Weak activity
CC[C@@H]1C(=O)OC[C@@H]1Cc1cncn1C [PILOCARPINE]	67	3.87	4.5	4	> 10	–	Activity (Rattus norvegicus [14]): Weak activity
CCCSc1nsnc1[C@@H]1CN2CCC[C@@H]1C2	13.3	2.2	> 3	> 30	> 30	51	–
CCCSc1nsnc1[C@@H]1CN2CCC[C@H]1C2	0.65	0.17	0.03	> 3	1.3	39	–
CCCCSc1nsnc1C1CN2CC[C@H]1C2 (some centres not stated)	1.3	–	< 1	–	–	0	–
CCCCSc1nsnc1C1CN2CCC[C@H]1C2 (some centres not stated)	0.47	0.045	0.007	–	–	–	Activity (Rattus norvegicus [2]): 32%
CCCCSc1nsnc1C1CN2CC[C@@H]1C2 (some centres not stated)	4.2	–	> 1	–	–	100	–
CCCSc1nsnc1[C@H]1CN2CCC[C@H]1C2	3.6	2.21	> 3	> 30	> 30	86	–
CCCCCSc1nsnc1C1CN2CCC[C@H]1C2 (some centres not stated)	2.5	0.054	0.065	–	–	–	Activity (Rattus norvegicus [15]): inactive
CCSc1nsnc1C1CN2CCC[C@H]1C2 (some centres not stated)	1.3	0.047	0.045	–	–	–	–
